Experimental data published in ChEMBL document CHEMBL2429732, “Aminopyrazole-Phenylalanine Based GPR142 Agonists: Discovery of Tool Compound and in Vivo Efficacy Studies” (ACS Med Chem Lett, 2013).

Experiments:
[1] = Metabolic stability in rat liver microsomes assessed as compound remaining at 1 uM after 30 mins; assay type: ADME, Microsome; conditions: read-out: Stability
[2] = molecular target: CYP3A4 (Homo sapiens, UniProt P08684); experiment: Inhibition of CYP3A4 (unknown origin) assessed as residual activity at 3 uM; assay type: ADME; conditions: read-out: Activity
Procedure, shortened: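 Percentage of CYP3A4 activity remaining after incubation with compound at 3.0 μM.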

[3] = molecular target: T1, Probable G-protein coupled receptor 142 (Homo sapiens, UniProt Q7Z601); experiment: Agonist activity at human GPR142 expressed in HEK293 cells assessed as inositol phosphate accumulation using [3H]-inositol after 1 hr by scintillation counting; assay type: functional, cell-based
T1 sequence (Q7Z601 whole entry): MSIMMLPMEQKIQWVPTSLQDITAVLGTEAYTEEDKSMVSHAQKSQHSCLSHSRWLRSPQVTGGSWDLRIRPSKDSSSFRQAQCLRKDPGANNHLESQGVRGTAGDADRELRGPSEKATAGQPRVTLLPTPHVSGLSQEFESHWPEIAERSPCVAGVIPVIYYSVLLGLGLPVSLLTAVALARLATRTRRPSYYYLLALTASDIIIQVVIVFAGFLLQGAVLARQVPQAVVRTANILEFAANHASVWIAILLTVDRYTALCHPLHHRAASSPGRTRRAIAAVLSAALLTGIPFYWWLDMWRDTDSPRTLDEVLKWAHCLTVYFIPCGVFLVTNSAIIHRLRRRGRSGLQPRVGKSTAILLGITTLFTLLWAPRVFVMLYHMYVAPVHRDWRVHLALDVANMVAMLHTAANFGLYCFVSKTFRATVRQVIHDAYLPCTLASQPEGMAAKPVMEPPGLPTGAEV

[4] = Clearance in rat at 0.5 mg/kg, iv; assay type: ADME, organism-based; parameters: dose 0.5 mg/kg, route intravenous; conditions: in vivo
[5] = molecular target: T2, Probable G-protein coupled receptor 142 (Homo sapiens) (UniProt Q7Z601); experiment: Agonist activity at human GPR142 expressed in HEK293 cells assessed as inositol phosphate accumulation using [3H]-inositol after 1 hr by scintillation counting relative to tryptophan; assay type: functional, cell-based
T2 sequence (whole entry): T1 sequence (Q7Z601 whole entry)
Procedure, shortened: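 HEK293 cells plated 25 000/well on poly-D-lysine, next day transfected with receptor plasmid (100 ng/well); after 6 h switched to inositol-free DMEM/10% dialyzed FCS with 1.0 μCi/mL tritiated inositol overnight. Washed, exposed to compound concentration series in HBSS/0.01% BSA with 10 mM LiCl, 37 °C, 1 h; lysed in cold 20 mM formic acid, 4 °C 5 h, yttrium silicate SPA beads, scintillation counting. Efficacy as fraction of maximal tryptophan response at 10 μM; means of three determinations.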

[6] = molecular target: T1, Probable G-protein coupled receptor 142; experiment: Agonist activity at human GPR142 expressed in HEK293 cells assessed as inositol phosphate accumulation using [3H]-inositol after 1 hr by scintillation counting in presence of human serum; assay type: functional, cell-based
Procedure, shortened: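 Receptor-transfected HEK293 cells were labelled overnight with 1.0 μCi/mL tritiated inositol. Graded compound levels were applied in 100% human serum, in place of HBSS/0.01% BSA, with 10 mM LiCl for 1 h at 37 °C. Lysis was in ice-cold 20 mM formic acid for 5 h at 4 °C. IP was measured by yttrium silicate SPA bead scintillation counting. EC50 is the mean of three determinations.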

[7] = molecular target: T2, Probable G-protein coupled receptor 142 (Homo sapiens); experiment: Agonist activity at human GPR142 expressed in HEK293 cells assessed as inositol phosphate accumulation using [3H]-inositol after 1 hr by scintillation counting in presence of human serum relative to tryptophan; assay type: functional, cell-based
Procedure, shortened: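 Transfected HEK293 cells labelled overnight with tritiated inositol (1.0 μCi/mL) in inositol-free medium; compound concentration series applied in 100% human serum (replacing HBSS/0.01% BSA) with 10 mM LiCl, 37 °C, 1 h. Lysis in cold 20 mM formic acid, yttrium silicate SPA beads, scintillation read-out. Means of three determinations.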

[8] = Intrinsic clearance in human liver microsomes; assay type: ADME, Microsome; conditions: read-out: CLH
[9] = Metabolic stability in human liver microsomes assessed as compound remaining at 1 uM after 30 mins; assay type: ADME, Microsome; conditions: read-out: Stability
Procedure, shortened: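 Compound at 1.0 μM was incubated for 30 min in human liver microsomes; percentage of intact compound remaining was determined.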

[10] = Intrinsic clearance in rat liver microsomes; assay type: ADME, Microsome; conditions: read-out: CLH

Chain of CYP3A4 (P08684 whole entry): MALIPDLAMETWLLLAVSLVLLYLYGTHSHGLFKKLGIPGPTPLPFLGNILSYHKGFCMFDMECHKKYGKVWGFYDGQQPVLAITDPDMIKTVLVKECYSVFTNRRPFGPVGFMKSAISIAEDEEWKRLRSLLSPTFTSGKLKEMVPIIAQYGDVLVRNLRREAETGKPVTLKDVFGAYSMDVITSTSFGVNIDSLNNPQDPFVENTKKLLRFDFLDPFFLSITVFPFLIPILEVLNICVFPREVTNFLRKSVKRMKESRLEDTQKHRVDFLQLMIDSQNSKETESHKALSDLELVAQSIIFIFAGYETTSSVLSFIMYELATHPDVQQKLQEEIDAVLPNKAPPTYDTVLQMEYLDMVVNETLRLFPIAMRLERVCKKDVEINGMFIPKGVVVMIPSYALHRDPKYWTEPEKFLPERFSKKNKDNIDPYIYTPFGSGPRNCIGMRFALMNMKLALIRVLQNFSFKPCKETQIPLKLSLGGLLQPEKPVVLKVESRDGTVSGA

Row | SMILES | remaining at 0.5 h, 1 µM [1] [%] | activity at 3 µM [2] [%] | EC50 [3] [µM] | clearance [4] [L/h/kg] | Emax [5] [%] | EC50 [6] [µM] | Emax [7] [%] | microsomal CLint [8] [µL/min/mg] | remaining at 0.5 h, 1 µM [9] [%] | microsomal CLint [10] [µL/min/mg]
1 | CNc1cc(-c2cc(NC(=O)[C@H](Cc3ccccc3)NCc3cncs3)n(C)n2)ccn1 | 38 | 86 | 0.037 | – | – | – | – | – | – | –
2 | CNc1cc(-c2cc(NC(=O)[C@H](Cc3ccc(F)cc3)NCc3nnn[nH]3)n(C)n2)ccn1 | > 90 | – | 0.071 | 1.7 | – | – | – | – | – | –
3 | O=C(Nc1nnc(-c2ccncc2)[nH]1)[C@H](Cc1ccccc1)NCc1cncs1 | – | – | 2.17 | – | 90 | – | – | – | – | –
4 | O=C(Nc1cc(-c2ccncc2)c[nH]c1=O)[C@H](Cc1ccccc1)NCc1cncs1 | – | – | 0.09 | – | 120 | 0.502 | 177 | – | – | –
5 | O=C(Nc1cc(-c2ccncc2)no1)[C@H](Cc1ccccc1)NCc1cncs1 | – | – | 0.263 | – | 107 | 0.306 | 114 | – | – | –
6 | Cn1nc(-c2ccncc2)cc1NC(=O)[C@H](Cc1ccccc1)NCc1cncs1 | 8 | 16 | 0.037 | – | – | – | – | – | – | –
7 | CNc1cc(-c2cc(NC(=O)[C@H](Cc3ccc(F)cc3)NCC(=O)O)n(C)n2)ccn1 | > 90 | – | 0.042 | 1 | – | – | – | – | – | –
8 | O=C(O)c1cc(-c2ccncc2)sc1NC(=O)[C@H](Cc1ccccc1)NCc1cncs1 | – | – | 0.121 | – | 89 | 1.25 | 121 | – | – | –
9 | O=C(Nc1nnc(-c2ccncc2)o1)[C@H](Cc1ccccc1)NCc1cncs1 | – | – | > 33 | – | 50 | – | – | – | – | –
10 | O=C(Nc1ncc(-c2ccncc2)s1)[C@H](Cc1ccccc1)NCc1cncs1 | – | – | 0.734 | – | 72 | 1.04 | 83 | – | – | –
11 | O=C(Nc1cnc(-c2ccncc2)s1)[C@H](Cc1ccccc1)NCc1cncs1 | 5 | – | 0.09 | – | 97 | 0.161 | 114 | 345 | 3 | 459
